Reference: ChEMBL document CHEMBL4334471, “Discovery of 1,8-disubstituted-[1,2,3]triazolo[4,5-c]quinoline derivatives as a new class of Hippo signaling pathway inhibitors” (Bioorg Med Chem Lett, 2019)

Columns and labels:
[1] = target: Casein kinase I isoform gamma-1 (Homo sapiens) (UniProt Q9HCP0); assay: Inhibition of recombinant human CK1gamma1 assessed as residual activity at 10 uM using KRRRALS(p)VASLPGL as substrate incubated for 40 mins in presence of [gamma-33ATP] by scintillation counting based radiometry assay relative to control
[2] = species on record: Homo sapiens; assay: Inhibition of recombinant full length human PKBalpha S478G mutant assessed as residual activity at 10 uM using GRPRTSSFAEGKK as substrate incubated for 40 mins in presence of [gamma33P]ATP by scintillation counting based radiometry assay relative to control
[3] = target: CDK6/cyclin D3 (Homo sapiens) (UniProt P30281+Q00534); assay: Inhibition of recombinant full length human CDK6/cyclinD3 assessed as residual activity at 10 uM using histone H1 as substrate incubated for 40 mins in presence of [gamma-33ATP] by scintillation counting based radiometry assay relative to control; assay type: protein-complex assay
[4] = target: Ribosomal protein S6 kinase alpha-5 (Homo sapiens) (UniProt O75582); assay: Inhibition of recombinant human MSK1 (2 to end residues) assessed as residual activity at 10 uM using GRPRTSSFAEGKK as substrate incubated for 40 mins in presence of [gamma-33ATP by scintillation counting based radiometry assay relative to control
[5] = target: Fibroblast growth factor receptor 3 (Homo sapiens) (UniProt P22607); assay: Inhibition of recombinant human FGFR3 (447 to 761 residues) assessed as residual activity at 10 uM using poly(Glu, Tyr) 4:1 as substrate at 40 mins in presence of [gamma-33ATP] by scintillation counting based radiometry assay relative to control
[6] = test system: PI3-kinase p110-alpha/p85-alpha (Homo sapiens), P27986+P42336 [E545K]; assay: Inhibition of recombinant full-length human PI3K p110/p85 E545K mutant assessed as residual activity at 10 uM using phosphatidylinositol-4, 5-bisphosphate as substrate incubated for 40 mins in presence of [gamma33P]ATP by scintillation counting based radiometry assay relative to control
[7] = target: Rhodopsin kinase GRK1 (Homo sapiens) (UniProt Q15835); assay: Inhibition of recombinant full length human GRK1 assessed as residual activity at 10 uM using KKKKERLLDDRHD as substrate at 40 mins in presence of [gamma-33ATP] by scintillation counting based radiometry assay relative to control
[8] = target: Dual specificity mitogen-activated protein kinase kinase 1 (Homo sapiens) (UniProt Q02750); assay: Inhibition of recombinant human MEK1 assessed as residual activity at 10 uM using inactive MAPK2 as substrate incubated for 40 mins in presence of [gamma-33ATP by scintillation counting based radiometry assay relative to control
[9] = target: G protein-coupled receptor kinase 5 (Homo sapiens) (UniProt P34947); assay: Inhibition of recombinant full length human GRK5 assessed as residual activity at 10 uM using casein as substrate at 40 mins in presence of [gamma-33ATP] by scintillation counting based radiometry assay relative to control
[10] = test system: RAF proto-oncogene serine/threonine-protein kinase (Homo sapiens), P04049 [Y340D,Y341D]; assay: Inhibition of recombinant human C-Raf Y340D/Y341D mutant (306 to end residues) assessed as residual activity at 10 uM poly(Glu, Tyr) 4:1 as substrate incubated 40 mins in presence of [gamma-33ATP] by scintillation counting based radiometry assay relative to control
[11] = test system: RAC-beta serine/threonine-protein kinase (Homo sapiens), P31751 [S474D]; assay: Inhibition of recombinant human PKBbeta S474D mutant (120 to end residues) assessed as residual activity at 10 uM using GRPRTSSFAEGKK as substrate incubated for 40 mins in presence of [gamma33P]ATP by scintillation counting based radiometry assay relative to control
[12] = target: Serine/threonine-protein kinase LATS1 (Homo sapiens, UniProt O95835); assay: Binding affinity to recombinant human LATS1 (Q678 to V1130 residues) expressed in bacterial expression system assessed as dissociation constant by Kinomescan method
In short: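 KINOMEscan competition binding assay. Kinase bound at each concentration of test compound was quantified by qPCR and plotted against log10 compound concentration to derive Kd.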

[13] = target: cGMP-dependent protein kinase 1 (Homo sapiens) (UniProt Q13976); assay: Inhibition of recombinant full-length human PKG1alpha assessed as residual activity at 10 uM using RRRLSFAEPG as substrate incubated for 40 mins in presence of [gamma33P]ATP by scintillation counting based radiometry assay relative to control
[14] = test system: Hepatocyte growth factor receptor (Homo sapiens), P08581 [Y1230H]; assay: Inhibition of recombinant human MET A1209G/V1290L/Y1248H mutant (974 to end residues) assessed as residual activity at 10 uM using KKKGQEEEYVFIE as substrate incubated for 40 mins in presence of [gamma-33ATP by scintillation counting based radiometry assay relative to control
[15] = target: Calcium/calmodulin-dependent protein kinase type 1 (Homo sapiens) (UniProt Q14012); assay: Inhibition of recombinant human CaMKIalpha (2 to end residues) assessed as residual activity at 10 uM using […] incubated for 40 mins in presence of [gamma-33ATP] by scintillation counting based radiometry assay relative to control
[16] = target: Ephrin type-B receptor 1 (Homo sapiens) (UniProt P54762); assay: Inhibition of recombinant human EphB1 (564 to end residues) assessed as residual activity at 10 uM using KVEKIGEGTYGVVYK as substrate at 40 mins in presence of [gamma-33ATP] by scintillation counting based radiometry assay relative to control
[17] = target: Ephrin type-A receptor 7 (Homo sapiens) (UniProt Q15375); assay: Inhibition of recombinant human EphA7 (613 to 909 residues) assessed as residual activity at 10 uM using KTFCGTPEYLAPEVRREPRILSEEEQEMFRDFDYIADWC as substrate at 40 mins in presence of [gamma-33ATP] by scintillation counting based radiometry assay relative to control
[18] = species on record: Mus musculus; assay: Inhibition of mouse ABL1 L782P/G784R/W785L/L786V mutant (27 to end residues) at 10 uM using EAIYAAPFAKKK as substrate incubated for 40 mins in presence of [gamma-33ATP] by scintillation counting based radiometry assay relative to control; parameters: scale not given: the % may be the effect or the level left
[19] = test system: Serine/threonine-protein kinase Chk2 (Homo sapiens), O96017 [I157T]; assay: Inhibition of recombinant human CHK2 I157T mutant (5 to end residues) assessed as residual activity at 10 uM using KKKVSRSGLYRSPSMPENLNRPR as substrate incubated for 40 mins in presence of [gamma-33ATP] by scintillation counting based radiometry assay relative to control
[20] = target: Casein kinase 2 (Homo sapiens) (UniProt P67870+P68400+P19784+Q8NEV1); assay: Inhibition of recombinant human CK2 assessed as residual activity at 10 uM in presence of [gamma-33ATP] by scintillation counting based radiometry assay relative to control; assay type: protein assay

Sequence of Ephrin type-A receptor 7 (Homo sapiens) (Q15375 28-998 limits assumed): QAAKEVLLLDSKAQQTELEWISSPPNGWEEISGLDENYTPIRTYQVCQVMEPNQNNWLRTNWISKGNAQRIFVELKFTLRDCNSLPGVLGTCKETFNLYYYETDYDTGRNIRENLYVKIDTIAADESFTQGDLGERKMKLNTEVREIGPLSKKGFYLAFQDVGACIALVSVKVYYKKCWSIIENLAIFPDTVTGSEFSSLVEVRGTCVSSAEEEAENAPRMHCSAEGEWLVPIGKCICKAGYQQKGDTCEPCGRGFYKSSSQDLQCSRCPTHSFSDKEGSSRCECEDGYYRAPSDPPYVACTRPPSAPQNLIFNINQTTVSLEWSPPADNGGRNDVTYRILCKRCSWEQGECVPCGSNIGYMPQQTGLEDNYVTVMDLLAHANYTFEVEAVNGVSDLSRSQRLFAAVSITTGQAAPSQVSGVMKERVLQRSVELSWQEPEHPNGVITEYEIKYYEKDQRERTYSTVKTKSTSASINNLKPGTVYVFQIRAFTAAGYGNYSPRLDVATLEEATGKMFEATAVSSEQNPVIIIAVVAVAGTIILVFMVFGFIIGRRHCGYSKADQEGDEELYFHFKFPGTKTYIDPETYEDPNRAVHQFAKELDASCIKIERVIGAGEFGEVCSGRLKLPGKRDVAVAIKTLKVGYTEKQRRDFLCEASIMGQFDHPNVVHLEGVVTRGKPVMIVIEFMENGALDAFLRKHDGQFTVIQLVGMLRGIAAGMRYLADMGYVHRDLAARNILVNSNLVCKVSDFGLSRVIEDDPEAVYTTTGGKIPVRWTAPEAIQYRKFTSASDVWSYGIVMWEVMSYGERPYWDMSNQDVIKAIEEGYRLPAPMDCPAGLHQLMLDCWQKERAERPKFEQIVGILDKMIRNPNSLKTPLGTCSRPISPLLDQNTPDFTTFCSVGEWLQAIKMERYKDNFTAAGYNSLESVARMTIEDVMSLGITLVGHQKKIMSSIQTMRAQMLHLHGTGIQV
Sequence of cGMP-dependent protein kinase 1 (Homo sapiens) (Q13976 whole entry): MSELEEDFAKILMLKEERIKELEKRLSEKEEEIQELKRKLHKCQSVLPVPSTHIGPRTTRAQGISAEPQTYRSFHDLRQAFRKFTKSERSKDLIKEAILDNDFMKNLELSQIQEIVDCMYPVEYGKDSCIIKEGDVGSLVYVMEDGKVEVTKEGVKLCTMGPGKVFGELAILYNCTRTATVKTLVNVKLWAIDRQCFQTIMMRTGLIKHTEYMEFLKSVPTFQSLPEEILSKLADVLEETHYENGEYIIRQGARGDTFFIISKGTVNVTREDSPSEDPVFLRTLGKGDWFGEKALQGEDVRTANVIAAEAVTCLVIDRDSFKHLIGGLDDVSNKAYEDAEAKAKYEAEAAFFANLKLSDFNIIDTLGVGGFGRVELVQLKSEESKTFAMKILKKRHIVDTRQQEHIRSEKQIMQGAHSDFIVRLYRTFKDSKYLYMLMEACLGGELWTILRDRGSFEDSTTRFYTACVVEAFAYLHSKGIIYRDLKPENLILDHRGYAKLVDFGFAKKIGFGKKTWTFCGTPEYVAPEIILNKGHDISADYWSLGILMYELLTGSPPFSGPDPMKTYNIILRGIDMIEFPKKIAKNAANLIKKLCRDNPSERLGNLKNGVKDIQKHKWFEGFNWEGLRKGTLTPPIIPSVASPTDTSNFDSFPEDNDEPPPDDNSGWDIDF
Sequence of Dual specificity mitogen-activated protein kinase kinase 1 (Homo sapiens) (Q02750 whole entry): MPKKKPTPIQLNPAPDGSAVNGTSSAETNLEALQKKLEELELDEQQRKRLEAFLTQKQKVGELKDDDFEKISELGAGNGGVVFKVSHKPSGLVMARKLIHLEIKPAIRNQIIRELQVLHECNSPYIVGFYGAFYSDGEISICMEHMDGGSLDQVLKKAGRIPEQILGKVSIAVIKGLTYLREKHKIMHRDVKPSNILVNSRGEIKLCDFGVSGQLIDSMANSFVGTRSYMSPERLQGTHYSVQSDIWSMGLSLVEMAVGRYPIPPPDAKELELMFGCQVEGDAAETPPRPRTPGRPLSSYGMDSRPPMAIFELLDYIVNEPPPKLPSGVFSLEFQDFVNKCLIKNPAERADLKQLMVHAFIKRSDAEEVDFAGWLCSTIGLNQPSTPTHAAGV
Sequence of Fibroblast growth factor receptor 3 (Homo sapiens) (P22607 23-806 limits assumed): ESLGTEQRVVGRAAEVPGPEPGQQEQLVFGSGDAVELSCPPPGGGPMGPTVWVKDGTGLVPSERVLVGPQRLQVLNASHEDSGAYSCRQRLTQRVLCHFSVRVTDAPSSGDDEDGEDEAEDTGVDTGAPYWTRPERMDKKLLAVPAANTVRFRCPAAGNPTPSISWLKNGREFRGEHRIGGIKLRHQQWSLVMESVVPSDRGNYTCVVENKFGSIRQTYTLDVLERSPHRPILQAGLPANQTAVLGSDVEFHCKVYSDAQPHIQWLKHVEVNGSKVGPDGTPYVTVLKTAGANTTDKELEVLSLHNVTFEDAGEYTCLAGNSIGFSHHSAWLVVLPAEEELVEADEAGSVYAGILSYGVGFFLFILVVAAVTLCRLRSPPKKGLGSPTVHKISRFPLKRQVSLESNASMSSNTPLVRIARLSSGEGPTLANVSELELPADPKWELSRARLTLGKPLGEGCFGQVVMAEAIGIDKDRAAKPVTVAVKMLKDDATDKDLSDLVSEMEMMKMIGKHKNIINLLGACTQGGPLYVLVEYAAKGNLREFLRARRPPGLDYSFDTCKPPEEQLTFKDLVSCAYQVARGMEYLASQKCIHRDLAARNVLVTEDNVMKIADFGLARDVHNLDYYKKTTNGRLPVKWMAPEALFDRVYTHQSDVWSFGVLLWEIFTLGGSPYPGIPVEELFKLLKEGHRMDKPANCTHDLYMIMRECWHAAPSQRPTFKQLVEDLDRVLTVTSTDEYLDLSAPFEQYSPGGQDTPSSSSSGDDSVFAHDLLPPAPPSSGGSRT
Sequence of Serine/threonine-protein kinase Chk2 (Homo sapiens), O96017 [I157T] (O96017 whole entry I157T): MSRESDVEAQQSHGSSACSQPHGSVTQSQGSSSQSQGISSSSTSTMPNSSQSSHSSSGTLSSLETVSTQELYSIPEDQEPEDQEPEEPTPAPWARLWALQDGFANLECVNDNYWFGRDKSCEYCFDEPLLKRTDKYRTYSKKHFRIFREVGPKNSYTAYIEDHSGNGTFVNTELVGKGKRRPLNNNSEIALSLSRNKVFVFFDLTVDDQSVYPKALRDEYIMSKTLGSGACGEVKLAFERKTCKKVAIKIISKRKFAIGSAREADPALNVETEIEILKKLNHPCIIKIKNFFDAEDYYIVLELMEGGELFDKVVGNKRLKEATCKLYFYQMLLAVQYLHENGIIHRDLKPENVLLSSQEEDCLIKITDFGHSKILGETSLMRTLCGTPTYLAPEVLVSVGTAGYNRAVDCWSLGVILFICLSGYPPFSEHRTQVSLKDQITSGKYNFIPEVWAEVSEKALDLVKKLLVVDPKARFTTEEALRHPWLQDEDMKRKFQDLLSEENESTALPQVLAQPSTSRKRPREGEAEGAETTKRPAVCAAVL
Sequence of Calcium/calmodulin-dependent protein kinase type 1 (Homo sapiens) (Q14012 whole entry, looked up): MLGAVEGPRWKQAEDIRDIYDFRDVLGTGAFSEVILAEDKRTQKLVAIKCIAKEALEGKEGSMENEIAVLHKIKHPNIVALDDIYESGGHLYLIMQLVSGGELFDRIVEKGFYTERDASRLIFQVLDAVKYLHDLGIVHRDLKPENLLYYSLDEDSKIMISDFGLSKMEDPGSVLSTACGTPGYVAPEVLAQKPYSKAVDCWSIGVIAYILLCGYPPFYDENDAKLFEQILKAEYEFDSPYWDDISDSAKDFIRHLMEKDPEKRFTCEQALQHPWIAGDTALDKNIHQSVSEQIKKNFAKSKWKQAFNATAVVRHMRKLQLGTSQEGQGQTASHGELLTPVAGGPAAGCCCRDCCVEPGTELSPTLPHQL
Sequence of G protein-coupled receptor kinase 5 (Homo sapiens) (P34947 whole entry, looked up): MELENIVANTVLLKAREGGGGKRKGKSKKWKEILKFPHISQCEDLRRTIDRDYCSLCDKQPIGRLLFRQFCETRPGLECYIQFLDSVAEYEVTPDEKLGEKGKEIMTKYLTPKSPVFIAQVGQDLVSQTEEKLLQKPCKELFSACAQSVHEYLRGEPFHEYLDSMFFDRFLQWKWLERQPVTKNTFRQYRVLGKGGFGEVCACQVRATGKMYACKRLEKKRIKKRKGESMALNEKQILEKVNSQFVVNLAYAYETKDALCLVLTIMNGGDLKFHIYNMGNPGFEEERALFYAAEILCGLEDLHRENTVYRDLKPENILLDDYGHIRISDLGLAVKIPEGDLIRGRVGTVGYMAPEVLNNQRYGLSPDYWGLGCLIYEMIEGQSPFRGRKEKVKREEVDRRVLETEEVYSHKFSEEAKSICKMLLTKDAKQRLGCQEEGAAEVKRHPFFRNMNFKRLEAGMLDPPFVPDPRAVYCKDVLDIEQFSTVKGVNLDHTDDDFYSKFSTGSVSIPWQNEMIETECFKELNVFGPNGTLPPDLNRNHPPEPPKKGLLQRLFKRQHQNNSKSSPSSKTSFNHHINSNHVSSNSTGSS
Sequence of RAC-beta serine/threonine-protein kinase (Homo sapiens), P31751 [S474D] (P31751 whole entry S474D, the tested form may be a part): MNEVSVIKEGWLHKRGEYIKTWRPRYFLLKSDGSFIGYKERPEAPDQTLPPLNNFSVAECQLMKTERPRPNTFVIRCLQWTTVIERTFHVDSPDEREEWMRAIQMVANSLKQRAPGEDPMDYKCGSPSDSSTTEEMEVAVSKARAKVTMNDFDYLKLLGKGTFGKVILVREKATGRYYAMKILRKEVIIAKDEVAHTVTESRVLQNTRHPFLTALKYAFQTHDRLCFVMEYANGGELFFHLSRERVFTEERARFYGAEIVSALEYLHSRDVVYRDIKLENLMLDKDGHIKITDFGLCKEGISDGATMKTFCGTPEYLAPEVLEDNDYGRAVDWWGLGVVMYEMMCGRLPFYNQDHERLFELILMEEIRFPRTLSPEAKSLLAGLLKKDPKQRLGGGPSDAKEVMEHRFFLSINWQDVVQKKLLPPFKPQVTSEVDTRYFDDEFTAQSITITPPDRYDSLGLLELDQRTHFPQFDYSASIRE

Structure (SMILES): C[C@@H](c1ccccc1)n1nnc2cnc3ccc(-c4cnc5[nH]ccc5c4)cc3c21
- Activity [1]: 48%
- Activity [2]: 80%
- Activity [3]: 92%
- Activity [4]: 55%
- Activity [5]: 50%
- Activity [6]: 2%
- Activity [7]: 87%
- Activity [8]: 85%
- Activity [9]: 91%
- Activity [10]: 77%
- Activity [11]: 61%
- Kd [12]: > 10 µM
- Activity [13]: 70%
- Activity [14]: 79%
- Activity [15]: 28%
- Activity [16]: 152%
- Activity [17]: 86%
- Activity [18]: 0%
- Activity [19]: 59%
- Activity [20]: 82%
